Data: ChEMBL document CHEMBL1130313, “1-[(omega-aminoalkyl)amino]-4-[N-(omega-aminoalkyl)carbamoyl]-9-oxo-9, 10-dihydroacridines as intercalating cytotoxic agents: synthesis, DNA binding, and biological evaluation” (J Med Chem, 1997)

Columns and labels:
[1] = tested on: Nucleic Acid; assay: Concentration required to give 50% fluorescence quenching of bound ethidium for [ethidium]: [poly(dA-dT)]2 DNA in ratio of 0.1:1 at pH 5; assay type: nucleic-acid assay
Procedure, shortened: (§1)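 Q (quenching) assay at pH 5: DNA at 20 μM DNAp (CT-DNA, [poly(dA-dT)]2 or [poly(dG-dC)]2) with 2 μM ethidium bromide. Buffer is 9.3 mM NaCl, 2 mM NaOAc, 0.1 mM EDTA, 0.01 M ionic strength. Drug (stock ~5 mM in DMSO) is added serially at 20 °C. Fluorescence is read with excitation 546 nm and emission 595 nm. Q is the concentration halving bound-ethidium fluorescence; mean of three.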

[2] = tested on: CH1; assay: Cytotoxic potency required to inhibit CH1 cell growth by 50%; assay type: functional, cell-based; conditions: Homo sapiens
Procedure, shortened: (§2)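 Human ovarian carcinoma (A2780, CH1, SKOV-3) or melanoma G-361 cells were plated at 100-5000 cells and allowed to adhere overnight. Aqueous drug at pH 7.0, diluted from DMSO stock, was applied at various concentrations for 96 h continuous exposure at 37 °C. Growth was measured by sulforhodamine B protein staining. IC50 is 50% growth inhibition versus untreated controls.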

[3] = tested on: Calf thymus DNA; assay: Inhibitory concentration against ethidium:Calf thymus DNA (1.26:1) binding at pH 7; assay type: nucleic-acid assay; conditions: Bos taurus
Procedure, shortened: (§3)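 Ethidium displacement at pH 7: 1.26 μM ethidium bromide with 1 μM CT-DNA in 10 mM TES, 0.1 mM EDTA. Drug (stock ~5 mM in DMSO) is titrated in at 20 °C. Read-out is excitation 546 nm, emission 595 nm. C50 is the drug concentration cutting bound-ethidium fluorescence by 50%; mean of three determinations.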

[4] = tested on: L1210; assay: Cytotoxic potency required to inhibit L1210 cell growth by 50% after cell drug contact for 48 hrs; assay type: functional, cell-based; conditions: Mus musculus, L1210, 48 h
Procedure, shortened: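 Mouse L1210 leukemia cells at 5 × 10^4 cells/mL were exposed for 48 h at 37 °C to aqueous drug solutions (≤0.5% v/v DMSO). Surviving cells were counted by Coulter counter against drug-free controls to give IC50. Assays were done in duplicate.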

[5] = tested on: Nucleic Acid; assay: Concentration required to give 50% fluorescence quenching of bound ethidium for [ethidium]: [(poly dG-dC)]2 DNA in ratio of 0.1:1 at pH 5; assay type: nucleic-acid assay; procedure, shortened: as §1
[6] = tested on: SK-OV-3; assay: Cytotoxic potency required to inhibit SKOV-3 cell growth 50%; assay type: functional, cell-based; conditions: Homo sapiens; procedure, shortened: as §2
[7] = tested on: A2780; assay: Cytotoxic potency required to inhibit A2780 cell growth by 50% after cell drug contact for 96 hrs; assay type: functional, cell-based; conditions: Homo sapiens, A2780, 96 h; procedure, shortened: as §2
[8] = tested on: Calf thymus DNA; assay: Inhibitory concentration against ethidium:Calf thymus DNA(0.1:1) binding at pH 5; assay type: nucleic-acid assay; conditions: Bos taurus; procedure, shortened: as §1
[9] = tested on: Calf thymus DNA; assay: Inhibitory concentration against ethidium:calf thymus DNA (1.26:1) binding at pH 5; assay type: nucleic-acid assay; conditions: Bos taurus
Procedure, shortened: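 Ethidium displacement at pH 5: 1.26 μM ethidium bromide with 1 μM CT-DNA in 9.3 mM NaCl, 2 mM NaOAc, 0.1 mM EDTA. Drug (stock ~5 mM in DMSO) is added serially at 20 °C. Fluorescence is read with excitation 546 nm and emission 595 nm. C50 is the concentration reducing bound-ethidium fluorescence by 50%; mean of three.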

[10] = tested on: HT-29; assay: Cytotoxic potency required to inhibit HT-29 cell growth by 50% after cell drug contact for 144 hrs; assay type: functional, cell-based; conditions: Homo sapiens, HT-29, 144 h
[11] = tested on: G-361; assay: Cytotoxic potency required to inhibit G-361 cell growth by 50%; assay type: functional, cell-based; conditions: Homo sapiens; procedure, shortened: as §2
[12] = Partition coefficient (logP); assay type: physicochemical; conditions: octanol/water
[13] = tested on: CH1; assay: Cytotoxic potency against CH1 cell proliferation; assay type: functional, cell-based; conditions: Homo sapiens; procedure, shortened: as §2
[14] = tested on: Calf thymus DNA; assay: Inhibitory concentration against ethidium:Calf thymus DNA(1.26:1) binding at pH 7; assay type: nucleic-acid assay; conditions: Bos taurus; procedure, shortened: as §3

SMILES	Q [1]	IC50 [2]	C50 [3]	IC50 [4]	Q [5]	IC50 [6]	IC50 [7]	Q [8]	C50 [9]	IC50 [10]	IC50 [11]	logP [12]	IC50 [13]	C50 [14]
Nc1ccc2c(O)c3ccc(N)cc3nc2c1	> 400 µM	> 100000 nM	630 µM	35000 nM	280 µM	> 100000 nM	37000 nM	340 µM	660 µM	–	–	–	–	–
c1ccc2nc3ccccc3cc2c1 [ACRIDINE]	26 µM	–	320 µM	–	22 µM	–	> 100000 nM	24 µM	142 µM	–	–	–	–	–
Nc1ccc2cc3ccc(N)cc3nc2c1	24 µM	–	–	–	14 µM	–	–	20 µM	–	–	–	–	–	–
N=C(N)c1ccc(/N=N/Nc2ccc(C(=N)N)cc2)cc1	5 µM	–	1.5 µM	–	19 µM	–	–	9 µM	4.4 µM	–	–	–	–	–
O=C1c2c(O)ccc(O)c2C(=O)c2c(NCCNCCO)ccc(NCCNCCO)c21 [MITOXANTRONE]	0.32 µM	2.65 nM	0.037 µM	0.4 nM	0.37 µM	–	0.55 nM	0.34 µM	0.021 µM	10 nM	0.65 nM	–	–	–
CCN(CC)CCNC(=O)c1ccc(NCCN(CC)CC)c2c(O)c3ccccc3nc12	19 µM	1250 nM	2.3 µM	3300 nM	36 µM	2400 nM	760 nM	27 µM	20 µM	5700 nM	6200 nM	7.25	–	–
Cn1cc(NC(=O)c2cc(NC(=O)c3cc(NC=O)cn3C)cn2C)cc1C(=O)NCCC(=N)N	1.6 µM	–	1.3 µM	–	130 µM	–	–	39.5 µM	5 µM	–	–	–	–	–
CN(C)CCNC(=O)c1ccc(NCCNCCO)c2c(O)c3ccccc3nc12	3.8 µM	16 nM	0.35 µM	35 nM	4.7 µM	170 nM	17 nM	4.2 µM	2 µM	140 nM	280 nM	4.09	–	–
COc1cc(NS(C)(=O)=O)ccc1Nc1c2ccccc2nc2ccccc12	25 µM	–	–	–	4.5 µM	–	–	3.8 µM	8.9 µM	–	–	–	–	–
CN(C)CCNC(=O)c1ccc(N(C)CCN(C)C)c2c(O)c3ccccc3nc12	13 µM	3400 nM	0.94 µM	1650 nM	15 µM	1000 nM	410 nM	14 µM	4.8 µM	3000 nM	1500 nM	4.21	–	–
O=C(NCCN1CCOCC1)c1ccc(NCCN2CCOCC2)c2c(O)c3ccccc3nc12	3.7 µM	1250 nM	3.7 µM	440 nM	6 µM	7400 nM	1500 nM	4.8 µM	16 µM	4500 nM	7200 nM	4.42	–	–
CN(C)CCNC(=O)c1ccc(NCCN(C)C)c2c(O)c3cc(O)ccc3nc12	4.4 µM	640 nM	0.37 µM	140 nM	5.4 µM	170 nM	51 nM	4.8 µM	2.2 µM	2000 nM	300 nM	4.77	–	–
O=C(NCCN1CCCCC1)c1ccc(NCCN2CCCCC2)c2c(O)c3ccccc3nc12	3.4 µM	1200 nM	0.28 µM	1200 nM	5.6 µM	620 nM	24 nM	4.4 µM	0.83 µM	450 nM	670 nM	7.73	–	–
CN(C)CCNC(=O)c1ccc(NCCN(C)C)c2c(=O)c3ccccc3[nH]c12	3.1 µM	–	0.34 µM	44 nM	3.5 µM	400 nM	15 nM	3.3 µM	1.1 µM	94 nM	15 nM	5.12	20 nM	–
CN(C)CCNC(=O)c1ccc(NCCN(C)C)c2c(O)c3cc([N+](=O)[O-])ccc3nc12	1.8 µM	175 nM	0.17 µM	460 nM	2.4 µM	210 nM	42 nM	2.1 µM	0.61 µM	190 nM	1800 nM	5.68	–	–
COc1ccc2nc3c(C(=O)NCCN(C)C)ccc(NCCN(C)C)c3c(O)c2c1	5.3 µM	490 nM	0.69 µM	410 nM	6.5 µM	420 nM	57 nM	5.8 µM	3.1 µM	500 nM	1250 nM	5.32	–	–
CN(C)CCCNC(=O)c1ccc(NCCCN(C)C)c2c(O)c3ccccc3nc12	3.2 µM	335 nM	0.38 µM	520 nM	6.6 µM	400 nM	110 nM	4.8 µM	3.2 µM	580 nM	3600 nM	5.76	–	–
O=C(NCCNCCO)c1ccc(NCCNCCO)c2c(O)c3ccccc3nc12	2.6 µM	165 nM	–	4000 nM	4.1 µM	21500 nM	4800 nM	3.2 µM	1.7 µM	> 23000 nM	15500 nM	3.15	–	0.36 µM
O=c1c2ccccc2[nH]c2ccccc12 [ACRIDONE]	> 500 µM	77000 nM	–	> 100000 nM	340 µM	> 100000 nM	> 100000 nM	> 400 µM	–	–	> 100000 nM	–	–	–
